Laboratory results taken from ChEMBL document CHEMBL1124559, “Synthesis and antiviral activity of the enantiomeric forms of carba-5-iodo-2'-deoxyuridine and carba-(E)-5-(2-bromovinyl)-2'-deoxyuridine” (1989).
Values after ≈ are worked out from the molar mass of the structure shown.

Columns and labels:
Format in all cases: functional
[1] = species on record: Oryctolagus cuniculus; assay: Antiviral activity against KOS strain of herpes simplex virus-1 in primary rabbit kidney cell cultures
Method in brief: (§1)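 Confluent cell monolayers in microtiter trays infected with 100 CCID50 of virus (1 CCID50 = dose infecting 50% of cultures); after 1 h adsorption, residual virus removed and cultures incubated with varying compound concentrations. Cytopathogenicity scored once complete in untreated infected controls; value is concentration reducing virus-induced cytopathogenicity by 50%, averaged over three to four separate experiments.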

[2] = species on record: Oryctolagus cuniculus; assay: Antiviral activity against F strain of herpes simplex virus-1 in primary rabbit kidney cell cultures; method in brief: as §1
[3] = species on record: Oryctolagus cuniculus; assay: Antiviral activity against Vaccinia virus in primary rabbit kidney cell cultures; method in brief: as §1
[4] = species on record: Oryctolagus cuniculus; assay: Antiviral activity against McIntyre strain of herpes simplex virus-1 in primary rabbit kidney cell cultures; method in brief: as §1
[5] = species on record: Oryctolagus cuniculus; assay: Antiviral activity against G strain of herpes simplex virus-2 in primary rabbit kidney cell cultures; method in brief: as §1
[6] = species on record: Oryctolagus cuniculus; assay: Antiviral activity against Vesicular stomatitis virus in primary rabbit kidney cell cultures; method in brief: as §1
[7] = species on record: Oryctolagus cuniculus; assay: Antiviral activity against VMW 1837 strain of thymidine kinase deficient (TK-) herpes simplex virus-1 in primary rabbit kidney cell cultures; method in brief: as §1
[8] = species on record: Oryctolagus cuniculus; assay: Minimum cytotoxic concentration required to cause a microscopically detectable alteration of rabbit kidney cell morphology
Method in brief: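 Cell cultures exposed to varying compound concentrations; value is concentration required to cause microscopically detectable alteration of cell morphology.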

[9] = species on record: Oryctolagus cuniculus; assay: Antiviral activity against 196 strain of herpes simplex virus-2 in primary rabbit kidney cell cultures; method in brief: as §1
[10] = species on record: Oryctolagus cuniculus; assay: Antiviral activity against B2006 strain of thymidine kinase deficient (TK-) herpes simplex virus-1 in primary rabbit kidney cell cultures; method in brief: as §1
[11] = species on record: Oryctolagus cuniculus; assay: Antiviral activity against Lyons strain of herpes simplex virus-2 in primary rabbit kidney cell cultures; method in brief: as §1
[12] = Oryctolagus cuniculus, read-out: MIC

| Compound | MIC [1] | MIC [2] | MIC [3] | MIC [4] | MIC [5] | MIC [6] | MIC [7] | MCC [8] | MIC [9] | MIC [10] | MIC [11] | MIC [1, 12] | MIC [2, 12] | MIC [3, 12] | MIC [4, 12] | MIC [5, 12] |
| --- | --- | --- | --- | --- | --- | --- | --- | --- | --- | --- | --- | --- | --- | --- | --- | --- |
| O=c1[nH]c(=O)n([C@@H]2C[C@H](CO)[C@@H](O)C2)cc1I (racemic) | 0.1 µg/mL (≈ 0.284 µM) | 0.1 µg/mL (≈ 0.284 µM) | 150 µg/mL (≈ 426 µM) | 0.1 µg/mL (≈ 0.284 µM) | 20 µg/mL (≈ 56.8 µM) | – | – | – | – | – | – | – | – | – | – | – |
| O=c1[nH]c(=O)n([C@@H]2C[C@H](CO)[C@@H](O)C2)cc1I (stereo in doubt; (+)) | 0.07 µg/mL (≈ 0.199 µM) | 0.07 µg/mL (≈ 0.199 µM) | 40 µg/mL (≈ 114 µM) | 0.2 µg/mL (≈ 0.568 µM) | 10 µg/mL (≈ 28.4 µM) | > 400 µg/mL | > 400 µg/mL | > 400 µg/mL | > 400 µg/mL | > 400 µg/mL | > 400 µg/mL | – | – | – | – | – |
| O=c1[nH]c(=O)n([C@@H]2C[C@H](CO)[C@@H](O)C2)cc1I (stereo in doubt; (-)) | 1 µg/mL (≈ 2.84 µM) | 7 µg/mL (≈ 19.9 µM) | >400 µg/mL | 20 µg/mL (≈ 56.8 µM) | 70 µg/mL (≈ 199 µM) | – | – | – | – | – | – | – | – | – | – | – |
| O=c1[nH]c(=O)n([C@H]2C[C@H](O)[C@@H](CO)O2)cc1/C=C/Br [BRIVUDINE] | – | – | – | – | – | > 400 µg/mL | > 400 µg/mL | > 400 µg/mL | 70 µg/mL (≈ 210 µM) | 150 µg/mL (≈ 450 µM) | 7 µg/mL (≈ 21 µM) | 0.01 µg/mL (≈ 0.03 µM) | 0.02 µg/mL (≈ 0.06 µM) | 15 µg/mL (≈ 45 µM) | 0.025 µg/mL (≈ 0.075 µM) | 2 µg/mL (≈ 6 µM) |
| O=c1[nH]c(=O)n([C@H]2C[C@H](O)[C@@H](CO)O2)cc1I [IDOXURIDINE] | – | – | – | – | – | > 400 µg/mL | > 400 µg/mL | > 400 µg/mL | 2 µg/mL (≈ 5.65 µM) | > 400 µg/mL | 1 µg/mL (≈ 2.82 µM) | 0.1 µg/mL (≈ 0.282 µM) | 0.07 µg/mL (≈ 0.198 µM) | 0.2 µg/mL (≈ 0.565 µM) | 0.1 µg/mL (≈ 0.282 µM) | 0.4 µg/mL (≈ 1.13 µM) |
